Reference: PMC4629852 (Nature chemical biology, 2015)

What was measured:
BCR = biological target: T1, BCR (Homo sapiens, UniProt P11274); experiment: Expression proteomics in MCF-7 cells; assay type: cell-based; details: MCF-7, 500 nM, prolonged incubation, P < 0.05
T1 sequence (P11274 1-1271): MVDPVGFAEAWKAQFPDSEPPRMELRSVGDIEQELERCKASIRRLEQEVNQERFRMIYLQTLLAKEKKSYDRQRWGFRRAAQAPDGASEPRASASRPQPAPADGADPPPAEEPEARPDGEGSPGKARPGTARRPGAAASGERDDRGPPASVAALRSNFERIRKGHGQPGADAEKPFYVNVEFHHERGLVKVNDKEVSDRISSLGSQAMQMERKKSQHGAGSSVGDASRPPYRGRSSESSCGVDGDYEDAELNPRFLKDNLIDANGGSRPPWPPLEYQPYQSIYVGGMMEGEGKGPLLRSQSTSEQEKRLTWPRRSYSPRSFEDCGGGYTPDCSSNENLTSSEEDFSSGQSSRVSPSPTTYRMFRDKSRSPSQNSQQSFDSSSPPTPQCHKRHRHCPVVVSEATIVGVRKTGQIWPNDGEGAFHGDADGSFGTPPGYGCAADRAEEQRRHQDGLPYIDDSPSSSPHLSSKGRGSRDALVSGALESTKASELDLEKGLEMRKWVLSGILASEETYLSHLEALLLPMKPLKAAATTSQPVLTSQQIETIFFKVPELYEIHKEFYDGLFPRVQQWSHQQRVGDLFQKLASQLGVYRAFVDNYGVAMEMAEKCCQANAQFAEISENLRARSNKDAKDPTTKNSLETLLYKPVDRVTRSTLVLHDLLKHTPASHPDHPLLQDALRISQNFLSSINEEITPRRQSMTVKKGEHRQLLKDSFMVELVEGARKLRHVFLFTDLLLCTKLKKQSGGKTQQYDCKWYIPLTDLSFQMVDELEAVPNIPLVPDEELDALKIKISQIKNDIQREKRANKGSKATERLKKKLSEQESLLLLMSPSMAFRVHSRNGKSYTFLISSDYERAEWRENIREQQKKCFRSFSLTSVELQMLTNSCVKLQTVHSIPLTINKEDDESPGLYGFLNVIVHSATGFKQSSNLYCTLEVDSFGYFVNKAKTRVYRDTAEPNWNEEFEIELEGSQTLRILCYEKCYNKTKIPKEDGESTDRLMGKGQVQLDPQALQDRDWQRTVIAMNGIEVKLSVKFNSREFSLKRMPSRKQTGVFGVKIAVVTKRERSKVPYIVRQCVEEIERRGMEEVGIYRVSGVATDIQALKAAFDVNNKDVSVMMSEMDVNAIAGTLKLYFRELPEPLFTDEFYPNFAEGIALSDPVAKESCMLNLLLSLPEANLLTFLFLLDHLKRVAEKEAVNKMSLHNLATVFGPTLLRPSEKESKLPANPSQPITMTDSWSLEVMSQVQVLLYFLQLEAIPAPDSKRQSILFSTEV
Summary of the method: (§1)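 MCF-7 cells were plated 1 day before treatment at 1 × 10⁶ cells/well in MEM + 10% FBS + 1% NEAA + sodium pyruvate. They were treated in biological duplicate for the indicated times, scraped into ice-cold PBS and lysed in 2% SDS (95 °C, 3 min). Benzonase digestion followed (37 °C, 1.5 h), then BCA. Proteins were reduced with DTT, alkylated with iodoacetamide, gel-separated, trypsin-digested and quantified by LC-MS/MS.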

HIF1α = experiment: ODD-luciferase assay of HIF1α processing by VHL; assay type: cell-based
ERRα [1] = biological target: T2, ERRα (Homo sapiens, UniProt P11474); experiment: ERRα degradation in MCF-7 cells by immunoblotting; assay type: cell-based
T2 sequence (P11474 1-423): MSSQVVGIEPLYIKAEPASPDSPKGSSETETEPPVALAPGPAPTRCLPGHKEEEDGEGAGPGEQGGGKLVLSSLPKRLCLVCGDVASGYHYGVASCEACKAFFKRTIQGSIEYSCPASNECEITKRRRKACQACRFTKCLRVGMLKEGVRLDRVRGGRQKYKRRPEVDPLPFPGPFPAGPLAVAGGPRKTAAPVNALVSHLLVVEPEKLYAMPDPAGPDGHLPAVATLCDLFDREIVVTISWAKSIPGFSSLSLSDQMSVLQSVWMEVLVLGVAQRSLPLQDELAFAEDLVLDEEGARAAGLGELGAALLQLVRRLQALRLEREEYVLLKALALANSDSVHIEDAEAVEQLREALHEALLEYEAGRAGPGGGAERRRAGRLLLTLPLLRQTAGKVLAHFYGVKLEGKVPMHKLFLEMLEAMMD
Summary of the method: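 MCF7 cells were grown in DMEM/F12 + 10% FBS at 37 °C, 5% CO₂. They were seeded at 70% confluency, attached overnight, then treated with test compound for 8 h. An optional 1 h pretreatment with 1 μM epoxomicin preceded compound. Lysates were BCA-normalised, run on 4–12% gels, transferred to PVDF, milk-blocked and probed overnight with anti-ERRα.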

ERRα [2] = biological target: T2, ERRα; experiment: In vivo ERRα knockdown in MDA-MB-231 tumor xenografts in mice, western blotting; details: 100 mg/kg i.p. every 8 h, four doses, ~5 h after last dose, vs vehicle
ERRα [3] = biological target: T2, ERRα; experiment: Expression proteomics in MCF-7 cells; assay type: cell-based; details: MCF-7, 100 nM and 500 nM, 4, 8 or 24 h
Summary of the method: as §1

ERRα [4] = biological target: T3, ERRα (Mus musculus, UniProt O08580); experiment: In vivo ERRα knockdown in mouse tissues, western blotting; details: mice, 100 mg/kg i.p. every 8 h, four doses, ~5 h after last dose, vs vehicle
T3 sequence (O08580 1-422): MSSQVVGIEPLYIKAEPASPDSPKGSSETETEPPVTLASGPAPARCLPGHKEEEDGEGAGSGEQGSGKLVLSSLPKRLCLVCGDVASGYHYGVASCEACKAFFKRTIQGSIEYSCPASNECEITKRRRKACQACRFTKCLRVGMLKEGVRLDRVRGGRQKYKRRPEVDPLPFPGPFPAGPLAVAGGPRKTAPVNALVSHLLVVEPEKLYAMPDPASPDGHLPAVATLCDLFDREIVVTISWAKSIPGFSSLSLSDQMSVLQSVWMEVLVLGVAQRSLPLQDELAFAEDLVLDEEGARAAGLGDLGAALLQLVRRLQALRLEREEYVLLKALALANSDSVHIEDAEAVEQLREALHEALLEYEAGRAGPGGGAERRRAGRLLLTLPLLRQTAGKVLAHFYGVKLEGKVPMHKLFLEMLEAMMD

RIPK2 [5] = biological target: T4, RIPK2 (Homo sapiens, UniProt O43353); experiment: Expression proteomics in THP-1 cells; assay type: cell-based; details: THP-1, 30 nM, 6, 18 and 24 h
RIPK2 [6] = biological target: T4, RIPK2; experiment: RIPK2 degradation in THP-1 monocytes by immunoblotting; assay type: cell-based
Summary of the method: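 THP-1 cells were cultured in RPMI 1640 + 10% FBS at 37 °C, 5% CO₂. Cells (5 × 10⁶) were treated with a dose range for 16 h, or at 30 nM for a time course. Options were a 1 h pretreatment with 1 μM epoxomicin, or washout after 4 h with PBS washes and fresh medium. RIPK2 was detected by western blot.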

VHL complex = VHL complex (Homo sapiens, UniProt P40337); experiment: Competitive binding fluorescence polarization vs HIF1α-derived peptide
RIPK2 [7] = biological target: RIPK2 (Homo sapiens, UniProt O43353+P40337); experiment: In vitro ubiquitination in reconstituted E1-E2-VHL cascade; assay type: biochemical
Summary of the method: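 Three-stage reaction at room temperature. First, RIPK2 (500 nM final) was autophosphorylated with [³²P]γ-ATP for 10 min in Tris/KCl/Mg/Mn/DTT buffer, pH 7.5. Ubiquitination buffer (2 mM ATP) was then added with VHL (250 nM final) and test compound at various concentrations. Separately, UbE1 (25 nM), Ubc4 (250 nM) and ubiquitin (116 μM) were precharged. The mixtures were combined and quenched over time. ³²P was converted to moles of RIPK2 (five phosphopeptides) and compared with moles of compound.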

[8] = biological target: VHL-RIPK2 ternary complex (Homo sapiens, UniProt O43353+P40337); assay type: binding; details: THP-1 lysate
Summary of the method: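 THP-1 lysate in Tris/glycerol/MgCl₂/NaCl/vanadate/0.008% NP40 buffer was adjusted to 5 mg ml⁻¹. Lysate (10 mg protein) was incubated with compound at 3, 30 or 300 nM, or DMSO, for 2 h at 4 °C. It was then captured for 2 h at 4 °C on anti-VHL or IgG1κ control agarose beads. Eluates were analysed by immunoblot and LC-MS, as log₂ fold changes over replicates (≥2 unique peptides).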

RIPK3, ABL and TESK = experiment: Expression proteomics in THP-1 cells; assay type: cell-based, human; details: THP-1, 30 nM
Summary of the method: (§2)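 THP-1 cells were seeded at 3 × 10⁶ cells/well in RPMI1640 + 10% heat-inactivated FBS. They were exposed to 30 nM test compound for 6, 18 or 24 h; the 18 h arm was run in biological duplicate. Cells were collected on ice, washed twice in cold PBS, snap-frozen and SDS-lysed. Proteins were reduced, alkylated, gel-separated, trypsin-digested and quantified proteome-wide by LC-MS/MS.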

THP-1 cells = experiment: Cellular toxicity; assay type: cell-based, human; details: any concentration, Supplementary Fig. 7
MAPKAPK3 [9] = biological target: T5, MAPKAPK3 (Homo sapiens, UniProt Q16644); experiment: Expression proteomics in THP-1 cells; assay type: cell-based; details: THP-1, 30 nM; of ~7,000 proteins only RIPK2 and MAPKAPK3
Summary of the method: as §2

MAPKAPK3 [10] = biological target: T5, MAPKAPK3; experiment: Kinobeads competition binding; details: below the limit of detection

COc1cc(/C=C2\SC(=O)N(CCOCCC(=O)N[C@H](C(=O)N3C[C@H](O)C[C@H]3C(=O)NCc3ccc(-c4scnc4C)cc3)C(C)(C)C)C2=O)ccc1Oc1ccc(C#N)cc1C(F)(F)F [PROTAC_ERRα]
BCR levels (BCR): downregulated | stabilization of HIF1α (ODD-luciferase) (HIF1α; concentrations up to 30 μM): did not stabilize HIF1α | decrease in normalized ERRα levels (ERRα [1]; MCF-7, 1 h pretreatment with 1 μM epoxomicin): 5% | maximal level of degradation (Dmax) (ERRα [1]; MCF-7 cells, 8 h): 86% | reduction of ERRα levels in MDA-MB-231 tumors (ERRα [2]): ~39% | ERRα levels (ERRα [3]): decreased levels of ERRα | reduction of ERRα levels in heart (ERRα [4]): approximately 44% | reduction of ERRα levels in kidney (ERRα [4]): approximately 44%

Cc1ncsc1-c1ccc(CNC(=O)[C@H]2C[C@H](O)CN2C(=O)[C@@H](NC(=O)COCCOCCOCCOCCOc2cc3nccc(Nc4ccc5scnc5c4)c3cc2S(=O)(=O)C(C)(C)C)C(C)(C)C)cc1 [PROTAC_RIPK2_epi]
RIPK2 levels (RIPK2 [5]): neither the PROTAC_RIPK2_epi nor the RIPK2 ligand affected RIPK2 levels | degradation of RIPK2 (RIPK2 [6]; THP-1 cells, Supplementary Fig. 6f): no degradation of RIPK2 | binding to VHL (VHL complex; concentrations up to 10 μM): no binding to VHL | ubiquitination of RIPK2 (RIPK2 [7]; any concentration (50, 100, 200 nM), up to 35 min): unable to induce ubiquitination | enrichment of RIPK2 in VHL immunoprecipitate [8]: did not influence the immune-captured proteins or enrich RIPK2 levels

COc1cc(/C=C2\SC(=O)N(CCOCCC(=O)N[C@H](C(=O)N3C[C@@H](O)C[C@H]3C(=O)NCc3ccc(-c4scnc4C)cc3)C(C)(C)C)C2=O)ccc1Oc1ccc(C#N)cc1C(F)(F)F [PROTAC_ERRα_epi]
reduction of ERRα protein levels (ERRα [1]; MCF-7, at concentrations at which the active PROTAC reduced ERRα levels by 50%): ~ 20%

Cc1ncsc1-c1ccc(CNC(=O)[C@@H]2C[C@@H](O)CN2C(=O)[C@@H](NC(=O)COCCOCCOCCOCCOc2cc3nccc(Nc4ccc5scnc5c4)c3cc2S(=O)(=O)C(C)(C)C)C(C)(C)C)cc1 [PROTAC_RIPK2]
RIPK2 levels (RIPK2 [5]): induced the degradation of RIPK2 from 6 h onwards | stabilization of HIF1α (ODD-luciferase) (HIF1α; 30 μM): modest stabilization of HIF1α | effect on ODD-luciferase levels (HIF1α; concentrations up to 3 μM): no effect | levels of other kinases bound (RIPK3, ABL and TESK) (RIPK3, ABL and TESK): not degraded | window between RIPK2 degradation and modulation of endogenous VHL function (RIPK2 [6]; RIPK2 degradation vs ODD-luciferase): > 1,000 fold | earliest time at which RIPK2 degradation was observed (RIPK2 [6]; THP-1, 30 nM): 1 h | time at which RIPK2 degradation was nearly complete (RIPK2 [6]; THP-1, 30 nM): 4 h | time for protein levels to recover to pre-treatment levels after removal (RIPK2 [6]; THP-1, 4 h pretreatment with 30 nM, washout): ≤ 24 h | RIPK2 protein levels at high concentration (hook effect) (RIPK2 [6]; THP-1, 16 h, 30 μM): returning to basal levels | Dmax (RIPK2 [6]; THP-1, 16 h, at concentrations of 10 nM and higher): > 95% | IC50 (VHL complex; competition with HIF1α-derived peptide for VHL complex): 660 nM | cellular toxicity (THP-1 cells): No cellular toxicity | MAPKAPK3 levels (MAPKAPK3 [9]): significantly degraded | Kd (MAPKAPK3 [10]): > 3000 nM | stoichiometry (modified RIPK2 to PROTAC) (RIPK2 [7]; 2.0 pmol PROTAC, final time point): 2.0 | modified RIPK2 (RIPK2 [7]; 2.0 pmol PROTAC, final time point (35 min), 500 nM RIPK2): 4.0 pmol | co-recruitment of RIPK2 over background ([8]; 30 nM): up to 16 fold | change of RIPK2 enrichment ([8]; 300 nM versus 30 nM): reduced by two-fold
